Sampled rows, rich in hits. Any-hit rate of the full collection: about 1.9%.
CHRM4 antagonist = antagonists of human muscarinic M4 receptor (CHRM4); P08173; AID 624125; inhibition, % at 3 µM; CHO-hM4 cells, ACh EC80, Fluo-8 calcium fluorescence; 360,000 compounds, 0.73% hits;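 active = inhibition above its plate's cutoff, the mean inhibition of sample wells plus 3 SD, cut at about 27% in these data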
CHRM5 antagonist = blocks acetylcholine activation of human M5 receptor; CHO-hM5 cells, Fluo-8 calcium fluorescence, ACh EC80; inhibition, % at 3 µM; AID 624040; P08912; 360,000 compounds, 0.59% hits;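 active = inhibition above a per-plate cutoff, the mean of that plate's test compounds plus 3 SD, cut at about 27% in these data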
Target sequence (P08912 whole entry, looked up): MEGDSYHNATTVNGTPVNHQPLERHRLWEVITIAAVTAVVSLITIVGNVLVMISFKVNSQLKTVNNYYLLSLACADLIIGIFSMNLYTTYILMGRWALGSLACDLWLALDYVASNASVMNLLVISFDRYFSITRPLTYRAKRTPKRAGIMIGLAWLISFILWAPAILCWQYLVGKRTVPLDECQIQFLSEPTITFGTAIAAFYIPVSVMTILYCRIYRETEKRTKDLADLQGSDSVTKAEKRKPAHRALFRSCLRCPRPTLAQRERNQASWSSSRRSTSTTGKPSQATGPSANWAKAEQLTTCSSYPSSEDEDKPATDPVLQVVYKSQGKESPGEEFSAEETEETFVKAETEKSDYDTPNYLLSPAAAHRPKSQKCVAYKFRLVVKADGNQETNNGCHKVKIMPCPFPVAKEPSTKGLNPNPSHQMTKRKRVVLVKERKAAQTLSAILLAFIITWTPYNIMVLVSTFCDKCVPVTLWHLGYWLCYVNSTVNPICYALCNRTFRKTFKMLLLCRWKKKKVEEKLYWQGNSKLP
CHRM4 agonist = CHRM4 agonism in calcium assay. P08173. CHO-K1 hM4/Gqi5, Fluo-8 calcium fluorescence; vehicle 0%, full acetylcholine response 100%. activation, % at 3 µM. 360,000 compounds, 0.14% hits. AID 624127;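 active = activation above the run mean over all test wells plus 3 SD, cut at about 32% in these data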;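 note: peak over basal fluorescence ratio per well then scaled between controls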
M5 PAM = positive allosteric modulators of human muscarinic M5 receptor. AID 624038. 360,000 compounds, 0.3% hits. activation, % at 3 µM. P08912. CHO-K1 hM5, Fluo-8 calcium, ACh EC20 PAM; 0% = ACh EC20, 100% = ACh EC100;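 active = activation above the run cutoff, the mean activation of all test compounds plus 3 SD, cut at about 18% in these data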
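Test system: CHO-K1 hM5 cells / Doses: single-point, 3 µM nominal / Times: Post-acetylcholine fluorescence recording 140 s / Technique: Fluo-8 calcium fluorescence / Measure: Max/basal fluorescence ratio as % of EC20–EC100 ACh window / Benchmarks: low control EC20 acetylcholine (0%), high control EC100 acetylcholine (100%) / Replicates: one well per compound, no replicates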
M4 PAM = positive allosteric modulators of human muscarinic M4 receptor | CHO-K1 hM4/Gqi5, Fluo-8 calcium fluorescence, ACh EC20; 0% = ACh EC20, 100% = maximal ACh | activation, % at 3 µM | 360,000 compounds, 0.4% hits | P08173 | AID 624126;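 active = activation above its plate's cutoff, the mean activation of sample wells plus 3 SD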
M5 ag = CHRM5 agonism in calcium assay | P08912 | CHO-K1 hM5 cells, Fluo-8 calcium fluorescence; 0% DMSO wells, 100% maximal acetylcholine response | activation, % at 3 µM | 360,000 compounds, 0.19% hits;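 active = activation above the run's mean over test compounds plus 3 SD, cut at about 23% in these data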;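 note: signal is peak over basal fluorescence ratio across the kinetic read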
A number is an active result; . = inactive.

SMILES | CHRM4 antagonist | CHRM5 antagonist | CHRM4 agonist | M5 PAM | M4 PAM | M5 ag
COCCNc1nc(Nc2ccc(C(=O)OC)cc2)c2sccc2n1 | . | . | . | . | . | .
CN(C)CCCN(C(=O)c1cccs1)c1nc(-c2ccccc2)cs1 | 28 | . | . | . | . | .
Cc1ccc(N=N/C(=C\O)C(=O)c2ccc(Cl)cc2)cc1 | . | . | . | . | . | .
CCC[C@@H](CN1CCC[C@H]1CN1C(N)=NC[C@@H]1Cc1ccccc1)N1C[C@@H](Cc2ccccc2)N(CCCC2CCCC2)C1=N | . | . | . | . | . | .
CCOC(=O)c1ccc(N2CCN(c3ccc(F)cc3)CC2)c(NC(=O)Nc2cccc(OC)c2)c1 | . | . | . | . | . | .
NNC(=O)CN1C(c2ccccc2Br)=Nc2ccc(Br)cc2C1c1ccccc1 (centres undefined) | . | . | . | . | . | .
O=C(O)c1ccccc1NS(=O)(=O)c1ccc(NN=Cc2ccccc2F)c([N+](=O)[O-])c1 | . | . | . | . | 24 | .
Cc1ccc(C(c2sc3nc(C)nn3c2O)N2CCN(CCO)CC2)cc1 (centres undefined) | . | . | . | . | . | .
CN(C)CC/C=C1\c2cc(F)ccc2CSc2ccccc21 | 97 | 98 | . | . | . | .
COc1ccccc1NS(=O)(=O)c1cccc(NC(=O)Nc2cccc(Cl)c2)c1 | 47 | 59 | . | . | . | .
CCOC(=O)/C=c1\s/c(=C\c2ccc(C)cc2)c(=O)n1CC(=O)NCc1ccco1 | . | . | . | . | 19 | .
COc1ccccc1CNC(=O)C1Cc2cc(S(=O)(=O)N3CCCC3)ccc2N1C(C)=O (centres undefined) | . | . | . | . | . | .
CC1(C)C[C@H]2C3=CCC4[C@@]5(C)CC[C@H](O[C@@H]6O[C@H](C(=O)O)[C@@H](O)[C@H](O)[C@H]6O)[C@@](C)(CO)C5CC[C@@]4(C)[C@]3(C)C[C@H](O)[C@@]2(CO)[C@@H](O)[C@@H]1O (some centres undefined) | . | . | . | . | . | .
Cc1ccc(C)c(NC(=S)N2CCC(NC(=O)c3cccc(F)c3)CC2)c1 | . | . | . | . | . | .
C=CCSC1=C(C#N)C(c2ccccc2Cl)C(C(=O)c2cccs2)C(O)(C(F)(F)F)N1 (centres undefined) | . | 27 | . | . | . | .
Cc1cc2c(cc1S(=O)(=O)NC1CCCCC1C)OCC(=O)N2 (centres undefined) | . | . | . | . | . | .
CC1=NN(c2ccccc2)C(c2ccco2)C1 (centres undefined) | . | . | . | . | . | .
CCCOC1CCCN(C(=O)c2ccc(OC3CCN(Cc4ccccn4)CC3)cc2)C1 (centres undefined) | . | . | . | . | . | .
COc1ccc2c3c([nH]c2c1)[C@H]1C[C@H]2[C@H](C[C@@H](O)[C@H](OC)[C@H]2C(=O)O)CN1CC3 | 46 | . | . | . | . | .
OC(CCN1CCOCC1)(c1ccc(Cl)cc1)C1CCCCC1 (centres undefined) | 39 | 29 | . | . | . | .
CCOC(=O)CC1(CCc2ccccc2)Oc2ccccc2N1S(=O)(=O)c1ccc(C)cc1 (centres undefined) | . | . | . | . | . | .
O=C(O)c1cccc(Cn2cc(Br)cn2)c1 | . | . | . | . | . | .
CN(CCCCCCCCC(=O)/C=N/O)Cc1ccccc1 | 72.6 | . | . | . | . | .
O=C1CSC(=S)N1/N=C/c1cc(Br)c(O)c(Br)c1 | 54 | 48 | 401 | . | . | 200
CC[C@]12c3[nH]c4ccc(OC)cc4c3CCN1C(=O)C(CC(=O)NCc1ccc(OC)c(OC)c1)C[C@@H]2C(=O)N1CCN(C(=O)C2CC2)CC1 (some centres undefined) | 29.1 | . | . | . | . | .
SMILES | CHRM4 antagonist | CHRM5 antagonist | CHRM4 agonist | M5 PAM | M4 PAM | M5 ag
CCOC(=O)C1=C(Nc2ccc(OC)cc2)OCC1=O | . | . | . | . | . | .
Clc1cccc(NCc2ccccc2)n1 | . | . | . | . | 22 | .
COc1ccc(-c2csc(N(CCCN(C)C)C(=O)c3ccc(Br)cc3)n2)cc1 | . | . | . | . | 47 | .
N#CC1=C(N)OC2=C(C(=O)CC(c3ccccc3)C2)C1c1ccc2c(c1)OCO2 (centres undefined) | 38 | . | . | . | . | .
COc1cccc(OC)c1C(=O)OCC(=O)NCCNC(=O)COC(=O)c1c(OC)cccc1OC | . | . | . | . | . | .
O=C(CSc1nc2[nH]ncc2c(=O)[nH]1)Nc1ccccc1 | . | . | . | . | . | .
CCNc1nc(NCC)n2c(SCC(=O)Nc3cccc(Cl)c3)nnc2n1 | . | . | . | 22 | . | .
O=C(NCc1ccccc1)/C(=C\c1ccc(F)cc1)NC(=O)c1ccco1 | . | . | . | . | . | .
O=C(c1ccccc1)c1sc(N2CCCCCC2)nc1-c1ccccc1 | . | . | . | . | . | .
Cn1cc(Cl)c(C(=O)OCC(=O)Nc2ccccc2)n1 | . | 47 | . | . | . | .
O=C(Cn1c(=O)cnc2ccccc21)Nc1ccccc1N1CCOCC1 | . | . | . | 28 | . | .
Cn1c(SCC(N)=O)nnc1-c1ccc(S(=O)(=O)N2CCCC2)cc1 | . | . | . | . | . | .
CCOC(=O)c1c(NC(=O)COC(=O)c2ccc(Cl)nc2)sc(C(=O)N(C)C)c1C | . | . | . | . | . | .
CCn1cc(C(=O)N[C@H](C(=O)O)C(C)C)c(=O)c2cc3c(cc21)OCO3 | . | . | . | . | . | .
O=C(c1cccc(S(=O)(=O)N2CCCC2)c1)N1CCN(Cc2ccccc2)CC1 | . | . | . | . | . | .
CCOC(=O)/C=c1/s/c(=C/c2ccc3cc(OC)ccc3c2)c(=O)n1CC(=O)NCc1ccc2c(c1)OCO2 | . | 38 | . | . | . | 39
COc1cc(/C=C2/SC(=S)N(c3c(C)n(C)n(-c4ccccc4)c3=O)C2=O)ccc1O | . | . | . | . | . | 28.9
CCN(CC)C(=O)Cn1cc(C(=O)C(=O)N(C)C2CCN(C)CC2)c2ccccc21 | . | . | . | . | 17 | .
COc1ccccc1NS(=O)(=O)c1ccc2oc(SC(C)C(=O)N3CCNC3=O)nc2c1 (centres undefined) | . | . | 32 | . | . | .
COc1ccc(C(C)=O)cc1COC(=O)CSCC(=O)Nc1ccc(C)cc1 | 26 | . | . | . | . | .
Oc1ccc2ccccc2c1C=Nc1ccccc1-c1nc2ccccc2[nH]1 | . | . | . | . | . | .
O=C(O)c1cccc(CSc2n[nH]c(-c3ccc(Cl)cc3Cl)n2)c1 | . | . | . | . | . | .
Cc1ccc(NC(=O)c2ccc(NCc3ccc(F)cc3)nc2)cc1 | . | 32 | . | . | . | .
CN(C(=O)COn1nnc2ccc(Cl)cc21)C1CCS(=O)(=O)C1 (centres undefined) | . | . | . | . | . | .
O=c1[nH][nH]c(-c2ccccc2)c1C=Nc1ccc(F)cc1F | . | . | . | . | 21 | .
COc1ccc(S(=O)(=O)N2CCCCC2)cc1NC(=O)Cn1cnc2c1c(=O)n(C)c(=O)n2C | . | . | . | . | . | .
COc1ccc2c(c1)[C@H]1[C@H](CO2)[C@H](c2ccccc2)[C@]2(C)C(=O)Nc3ccc(C)cc3C(=O)N12 | . | . | . | . | . | .
Cc1ccc(-n2nc(C)cc2NC(=O)c2ccc(C)s2)cc1 | 46 | . | . | . | . | .
CCc1ccc(C2C(C#N)=C(N)SC(N)=C2C#N)cc1 | . | . | 46 | . | . | .

Screening data as filed in PubChem.
